Published values gathered from unrelated publications.
Protocols differ between the studies behind these lines.
Target: Inhibitor of nuclear factor kappa-B kinase subunit alpha (CHUK, Homo sapiens, UniProt O15111)
Residues used in one study (O15111 1-745): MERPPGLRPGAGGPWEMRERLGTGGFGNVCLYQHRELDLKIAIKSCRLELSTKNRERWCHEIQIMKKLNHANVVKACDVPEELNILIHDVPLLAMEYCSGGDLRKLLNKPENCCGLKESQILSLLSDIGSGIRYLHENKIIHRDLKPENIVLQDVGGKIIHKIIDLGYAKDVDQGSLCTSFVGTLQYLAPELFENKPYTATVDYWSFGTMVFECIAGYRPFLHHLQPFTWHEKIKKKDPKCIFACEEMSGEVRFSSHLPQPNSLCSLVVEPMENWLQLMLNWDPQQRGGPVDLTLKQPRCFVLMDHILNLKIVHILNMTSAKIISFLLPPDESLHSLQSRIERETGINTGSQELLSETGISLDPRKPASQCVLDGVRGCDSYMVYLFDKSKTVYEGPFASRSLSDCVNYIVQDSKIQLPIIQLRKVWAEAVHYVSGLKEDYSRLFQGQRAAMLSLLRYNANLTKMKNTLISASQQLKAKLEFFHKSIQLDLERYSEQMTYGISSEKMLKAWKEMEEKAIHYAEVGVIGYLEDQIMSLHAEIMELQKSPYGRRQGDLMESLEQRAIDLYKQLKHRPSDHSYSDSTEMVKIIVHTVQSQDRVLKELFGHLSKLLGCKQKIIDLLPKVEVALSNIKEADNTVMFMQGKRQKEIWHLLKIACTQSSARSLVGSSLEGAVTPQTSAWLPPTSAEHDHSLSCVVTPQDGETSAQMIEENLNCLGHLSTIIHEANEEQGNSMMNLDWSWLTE

N[C@@H]1CCN(c2nccc(-c3cnn4ncccc34)n2)C1 — remaining binding (binding; 1 µM): 100%
c1cncc(-c2cccc(Nc3nccc(NC4CCCCC4)n3)c2)c1 — remaining binding (binding; competition with immobilised ligand; 10 µM): 87%
O=C(NCCCN1CCOCC1)c1ccc(Nc2nccc(-c3cc4ccccc4s3)n2)cc1 — remaining binding (binding; competition with immobilised ligand; 1 µM): 12%
O=C(NCC1CCOCC1)c1n[nH]cc1NC(=O)c1c(F)cccc1F — remaining binding (binding; competition with immobilised ligand; 1 µM): 86%
CS(=O)(=O)c1cc(C2(NC(=O)c3cncc4c3cnn4-c3ccc(F)cc3)CC2)ccn1 — remaining binding (cell-free assay; competition with immobilised ligand; 1 µM): 100%
CN(C)c1ncc(F)c(-c2cnn3ncccc23)n1 — remaining binding (binding; 1 µM): 70%
O=C(c1ccc(Nc2ncc(Cl)c(-c3cc4ccccc4s3)n2)cc1)N1CCC(N2CCCC2)CC1 — remaining binding (binding; competition with immobilised ligand; 1 µM): 0.8%
COc1cnc(Nc2cccc(S(N)(=O)=O)c2)nc1N1CCN(c2ccccc2)C(=O)C1 — remaining binding (binding; competition with immobilised ligand; 1 µM): 91%
Cc1cnn2ncc(-c3ccnc(N(C)C)n3)c2c1 — remaining binding (binding; 1 µM): 69%
CC1=C(C#N)C(c2ccc3c(c2)c(NC(=O)c2ccccc2C)nn3C)C(C#N)=C(C)N1 — remaining binding (cell-free assay; competition with immobilised ligand; 1 µM): 77%
CC1CCCN1c1nccc(-c2cnn3ncccc23)n1 (stereo not shown) — remaining binding (binding; 1 µM): 86%
COc1cc(-c2cn(C3CCc4ccccc4N(CC(F)(F)F)C3=O)nn2)ccc1-n1ccc(C)n1 (stereo not shown) — remaining binding (cell-free assay; competition with immobilised ligand; 1 µM): 98%
CCN1CCN(Cc2ccc(C(=O)Nc3ccc(C)c(Oc4ccc5c(c4)CC(=O)N5)c3)cc2C(F)(F)F)CC1 — remaining binding (binding; competition with immobilised ligand; 1 µM): 74%
C[C@@H]1CN(c2ccc3ncc(-c4ccc5[nH]nc(C6CC6)c5c4)n3n2)C[C@H](C)O1 — remaining binding (binding; competition with immobilised ligand; 50 nM): 86%
CNC(=O)[C@@H]1CC[C@@H](n2c(-c3ccc4cnccc4c3)nc3ccc(C(=O)NCc4cccc(C(N)=O)c4)cc32)C1 — remaining binding (binding; competition with immobilised ligand; 1 µM): 100%
Cn1cc(Cl)c2c(Oc3c(F)cc(Nc4cc(Cl)nc(N)n4)cc3F)ccnc21 — remaining binding (cell-free assay; competition with immobilised ligand; 0.1 µM): 85%
O=C(c1ccc(Nc2nccc(-c3cc4ccccc4s3)n2)cc1)N1CCC(N2CCCC2)CC1 — remaining binding (binding; competition with immobilised ligand; 1 µM): 0.2%
O=C(Nc1ccc(Oc2ccc(F)cc2)cc1)N1CCc2ncccc2[C@H]1c1ccc(F)cc1 — remaining binding (cell-free assay; competition with immobilised ligand; 1 µM): 100%
CN(CCCC(F)(F)F)c1nccc(-c2cnn3ncccc23)n1 — remaining binding (binding; 1 µM): 99%
CCC(=O)N[C@H]1CC[C@@H](C(=O)N(C)c2ccc(-c3nc4ccccc4o3)cc2)C1 — remaining binding (cell-free assay; competition with immobilised ligand; 1 µM): 100%
COc1ccnn2ncc(-c3ccnc(N(C)C)n3)c12 — remaining binding (binding; 1 µM): 71%
O=C(Nc1cnc(Oc2ccc(F)cc2)nc1)N1CCc2ncccc2[C@@H]1c1ccc(F)cc1 — remaining binding (cell-free assay; competition with immobilised ligand; 1 µM): 100%
C[C@@H]1CCN(c2nccc(-c3cnn4ncccc34)n2)C1 — remaining binding (binding; 1 µM): 81%
O=C(NS(=O)(=O)c1ccc(NCC2CCOCC2)c([N+](=O)[O-])c1)c1ccc(N2CCN(Cc3ccc(C(F)(F)F)cc3-c3ccc(Cl)cc3)CC2)cc1Oc1cnc2[nH]ccc2c1 — remaining binding (cell-free assay; competition with immobilised ligand; 1 µM): 81%
N#Cc1ccccc1CSc1nnc2c(n1)[nH]c1ccccc12 — remaining binding (binding; competition with immobilised ligand; 10 µM): 100%
